Assay results: ChEMBL document CHEMBL2417369, “Synthesis and evaluation of heteroaryl substituted diazaspirocycles as scaffolds to probe the ATP-binding site of protein kinases” (Bioorg Med Chem, 2013)

Assays:
[1] = target: T1, Aurora kinase A (Homo sapiens, UniProt O14965); experiment: Inhibition of AURA (unknown origin) by microfluidic mobility shift assay
T1 sequence (O14965 whole entry): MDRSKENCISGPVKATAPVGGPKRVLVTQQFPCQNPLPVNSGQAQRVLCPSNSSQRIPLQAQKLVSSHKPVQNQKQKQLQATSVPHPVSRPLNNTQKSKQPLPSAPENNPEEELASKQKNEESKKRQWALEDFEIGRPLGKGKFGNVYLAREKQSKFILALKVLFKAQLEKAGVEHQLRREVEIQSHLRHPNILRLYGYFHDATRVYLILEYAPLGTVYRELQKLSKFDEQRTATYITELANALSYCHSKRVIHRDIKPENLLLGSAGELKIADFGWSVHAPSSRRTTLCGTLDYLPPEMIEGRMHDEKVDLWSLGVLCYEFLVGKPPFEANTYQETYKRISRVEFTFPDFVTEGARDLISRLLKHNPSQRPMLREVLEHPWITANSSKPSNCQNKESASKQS

[2] = target: T2, Serine/threonine-protein kinase Chk1 (Homo sapiens, UniProt O14757); experiment: Inhibition of CHK1 (unknown origin) by Z'-Lyte assay
T2 sequence (O14757 whole entry): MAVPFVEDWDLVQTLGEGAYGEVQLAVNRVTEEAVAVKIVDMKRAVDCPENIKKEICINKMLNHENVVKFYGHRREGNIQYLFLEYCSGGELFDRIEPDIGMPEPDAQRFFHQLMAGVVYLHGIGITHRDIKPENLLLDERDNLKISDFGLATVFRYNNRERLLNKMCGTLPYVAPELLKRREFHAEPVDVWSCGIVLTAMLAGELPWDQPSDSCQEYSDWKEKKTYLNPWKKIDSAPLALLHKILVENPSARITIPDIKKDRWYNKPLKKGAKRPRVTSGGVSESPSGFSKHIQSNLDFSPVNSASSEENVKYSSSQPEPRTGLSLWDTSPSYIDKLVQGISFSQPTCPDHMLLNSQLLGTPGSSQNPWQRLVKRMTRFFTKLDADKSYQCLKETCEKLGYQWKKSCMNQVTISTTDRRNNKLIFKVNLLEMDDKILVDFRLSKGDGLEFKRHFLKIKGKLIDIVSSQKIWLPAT
Method in brief: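 CHK1 IC50 was obtained by titration in the Z'-Lyte assay format, run as an outsourced screening service.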

[3] = target: Tyrosine-protein kinase Fer (Homo sapiens) (UniProt P16591); experiment: Inhibition of FER (unknown origin) at 30 uM by microfluidic mobility shift assay relative to control
Method in brief: (§1)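 Single-point screen at 30 µM test compound across a 24-kinase panel in a microfluidic assay format. ATP was set near each enzyme's Km,[ATP]. […] The pan-AGC inhibitor H-89 served as an internal control on every assay plate.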

[4] = test system: T3, Receptor-type tyrosine-protein kinase FLT3 (Homo sapiens), P36888 [D835Y]; experiment: Inhibition of FLT3 D835Y mutant (unknown origin) at 30 uM by microfluidic mobility shift assay relative to control; method in brief: as §1
T3 sequence (whole entry): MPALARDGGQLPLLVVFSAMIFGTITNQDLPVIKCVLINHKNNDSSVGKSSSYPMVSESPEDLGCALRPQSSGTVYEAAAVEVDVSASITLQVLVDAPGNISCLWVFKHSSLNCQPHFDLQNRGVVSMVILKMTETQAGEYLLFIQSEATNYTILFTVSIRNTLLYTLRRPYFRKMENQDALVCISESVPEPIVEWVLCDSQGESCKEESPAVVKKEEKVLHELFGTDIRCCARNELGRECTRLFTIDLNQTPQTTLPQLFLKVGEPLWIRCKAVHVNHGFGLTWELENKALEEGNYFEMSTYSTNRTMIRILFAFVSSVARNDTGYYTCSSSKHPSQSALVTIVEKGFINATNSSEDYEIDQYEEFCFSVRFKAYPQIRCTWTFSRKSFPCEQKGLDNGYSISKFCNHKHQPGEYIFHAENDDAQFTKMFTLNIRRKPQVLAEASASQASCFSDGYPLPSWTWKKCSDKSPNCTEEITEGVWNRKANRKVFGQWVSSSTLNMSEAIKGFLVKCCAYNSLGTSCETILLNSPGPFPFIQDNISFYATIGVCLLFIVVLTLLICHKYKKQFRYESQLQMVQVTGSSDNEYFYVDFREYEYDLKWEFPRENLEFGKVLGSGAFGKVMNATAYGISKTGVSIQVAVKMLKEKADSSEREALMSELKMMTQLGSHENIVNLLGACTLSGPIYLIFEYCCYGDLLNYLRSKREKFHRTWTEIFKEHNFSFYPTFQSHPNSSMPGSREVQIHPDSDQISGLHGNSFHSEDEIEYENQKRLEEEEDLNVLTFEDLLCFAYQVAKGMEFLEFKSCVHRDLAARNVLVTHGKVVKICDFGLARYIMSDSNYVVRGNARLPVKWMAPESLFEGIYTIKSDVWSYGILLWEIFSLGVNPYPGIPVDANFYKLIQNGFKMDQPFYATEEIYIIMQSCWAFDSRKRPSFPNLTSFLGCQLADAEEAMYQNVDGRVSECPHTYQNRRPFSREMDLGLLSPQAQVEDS

[5] = target: Tyrosine-protein kinase SYK (Homo sapiens) (UniProt P43405); experiment: Inhibition of SYK (unknown origin) at 30 uM by microfluidic mobility shift assay relative to control
Method in brief: (§2)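 Single-point screen against a 24-kinase panel in a commercial microfluidic assay format. Compounds were tested at 30 µM, with ATP at approximately the Km,[ATP] of each enzyme. H-89 was included on each assay plate as an internal control.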

[6] = test system: Fibroblast growth factor receptor 2 (Homo sapiens), P21802 [N549H]; experiment: Inhibition of FGFR2 N549H mutant (unknown origin) at 30 uM by microfluidic mobility shift assay relative to control; method in brief: as §1
[7] = target: T4, Testis-specific serine/threonine-protein kinase 1 (Homo sapiens) (UniProt Q9BXA7); experiment: Inhibition of TSSK1 (unknown origin) at 30 uM by microfluidic mobility shift assay relative to control; method in brief: as §2
T4 sequence (whole entry): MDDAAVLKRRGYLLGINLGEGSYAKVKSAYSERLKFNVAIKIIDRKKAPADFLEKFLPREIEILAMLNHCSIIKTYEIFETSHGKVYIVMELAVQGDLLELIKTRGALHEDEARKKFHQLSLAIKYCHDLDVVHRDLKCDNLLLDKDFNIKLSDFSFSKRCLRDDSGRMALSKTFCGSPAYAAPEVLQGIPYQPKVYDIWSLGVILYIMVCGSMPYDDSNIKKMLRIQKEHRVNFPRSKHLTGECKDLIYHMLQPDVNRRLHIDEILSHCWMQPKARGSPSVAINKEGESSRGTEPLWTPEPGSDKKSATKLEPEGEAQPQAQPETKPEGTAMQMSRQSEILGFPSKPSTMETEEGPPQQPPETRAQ

[8] = species: Homo sapiens; experiment: Inhibition of DCAMK (unknown origin) at 30 uM by microfluidic mobility shift assay relative to control; method in brief: as §1
[9] = target: Protein kinase C gamma type (Homo sapiens) (UniProt P05129); experiment: Inhibition of PKCgamma (unknown origin) at 30 uM by microfluidic mobility shift assay relative to control; method in brief: as §2
[10] = target: Protein kinase C alpha type (Homo sapiens) (UniProt P17252); experiment: Inhibition of PKCalpha (unknown origin) at 30 uM by microfluidic mobility shift assay relative to control; method in brief: as §1

Sequence of Fibroblast growth factor receptor 2 (Homo sapiens), P21802 [N549H] (P21802 whole entry N549H): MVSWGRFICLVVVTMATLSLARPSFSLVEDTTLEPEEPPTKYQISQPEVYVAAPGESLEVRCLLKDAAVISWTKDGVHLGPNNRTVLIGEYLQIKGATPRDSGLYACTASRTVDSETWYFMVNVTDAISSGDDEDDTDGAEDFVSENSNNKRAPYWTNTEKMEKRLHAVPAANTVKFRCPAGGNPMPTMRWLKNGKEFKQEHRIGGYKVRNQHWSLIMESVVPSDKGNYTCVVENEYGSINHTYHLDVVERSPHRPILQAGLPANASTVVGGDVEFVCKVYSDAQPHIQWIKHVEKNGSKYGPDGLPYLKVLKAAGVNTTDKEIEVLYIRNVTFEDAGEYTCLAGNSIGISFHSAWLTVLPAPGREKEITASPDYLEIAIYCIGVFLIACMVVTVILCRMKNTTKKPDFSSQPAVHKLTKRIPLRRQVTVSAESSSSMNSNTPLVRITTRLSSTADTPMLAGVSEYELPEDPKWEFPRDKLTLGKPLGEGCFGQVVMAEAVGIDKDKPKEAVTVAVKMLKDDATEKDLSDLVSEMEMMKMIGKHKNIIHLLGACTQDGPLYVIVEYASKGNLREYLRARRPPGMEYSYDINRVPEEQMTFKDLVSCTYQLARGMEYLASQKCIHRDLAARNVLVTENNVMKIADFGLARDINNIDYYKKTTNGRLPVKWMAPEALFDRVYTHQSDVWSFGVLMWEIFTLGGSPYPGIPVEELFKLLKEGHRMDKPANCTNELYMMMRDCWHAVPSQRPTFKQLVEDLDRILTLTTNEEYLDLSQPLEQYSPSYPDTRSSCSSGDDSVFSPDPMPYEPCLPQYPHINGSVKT
Sequence of Tyrosine-protein kinase Fer (Homo sapiens) (P16591 whole entry, looked up): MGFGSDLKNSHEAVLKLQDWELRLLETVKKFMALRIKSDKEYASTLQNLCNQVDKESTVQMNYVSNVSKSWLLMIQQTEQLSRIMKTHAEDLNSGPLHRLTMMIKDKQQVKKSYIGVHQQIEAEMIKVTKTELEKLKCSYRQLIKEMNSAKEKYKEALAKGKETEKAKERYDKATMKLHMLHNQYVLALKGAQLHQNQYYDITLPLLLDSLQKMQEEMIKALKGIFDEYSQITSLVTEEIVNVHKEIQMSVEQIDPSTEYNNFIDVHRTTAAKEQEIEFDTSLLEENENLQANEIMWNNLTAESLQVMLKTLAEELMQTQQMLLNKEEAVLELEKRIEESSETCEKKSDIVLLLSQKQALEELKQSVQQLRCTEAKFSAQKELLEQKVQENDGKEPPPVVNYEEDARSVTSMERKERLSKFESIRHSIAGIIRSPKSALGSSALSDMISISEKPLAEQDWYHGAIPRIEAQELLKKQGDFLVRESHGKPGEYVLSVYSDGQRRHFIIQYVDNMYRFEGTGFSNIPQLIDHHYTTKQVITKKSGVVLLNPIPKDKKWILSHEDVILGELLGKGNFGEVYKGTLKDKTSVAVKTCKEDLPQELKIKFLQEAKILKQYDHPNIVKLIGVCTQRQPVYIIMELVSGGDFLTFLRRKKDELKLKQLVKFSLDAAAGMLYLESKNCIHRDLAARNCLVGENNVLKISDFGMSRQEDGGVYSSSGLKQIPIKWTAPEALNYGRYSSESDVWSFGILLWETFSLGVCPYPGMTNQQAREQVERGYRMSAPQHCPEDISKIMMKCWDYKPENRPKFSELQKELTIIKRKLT

inhibition [3]	inhibition [4]	inhibition [5]	inhibition [6]	inhibition [7]	inhibition [8]	inhibition [9]	inhibition [10]	SMILES	IC50 [1]	IC50 [2]
–	–	–	–	–	–	–	–	c1nc(N2CCC3(CCCCN3)CC2)c2nc[nH]c2n1	7.8 µM	18 µM
–	–	–	–	–	–	–	–	c1nc(N2CCC3(CCCNC3)CC2)c2nc[nH]c2n1	9.8 µM	1.8 µM
12%	45%	24%	20%	99%	17%	77%	59%	c1ccc(C2CCNC3(CCN(c4ncnc5[nH]cnc45)CC3)C2)cc1 (racemic)	–	–
–	–	–	–	–	–	–	–	O=S(=O)(c1cccc2cnccc12)N1CCCC2(CCCNC2)C1 (stereo not given)	–	12.8 µM
–	–	–	–	–	–	–	–	O=C(O)C1CCC2(CCN(c3ncnc4[nH]cnc34)CC2)NC1 (racemic)	6.1 µM	–
10%	56%	0%	15%	65%	13%	53%	35%	c1ccc(CC2CCC3(CCN(c4ncnc5[nH]cnc45)CC3)NC2)cc1 (racemic)	–	–
2%	22%	8%	22%	97%	20%	86%	78%	c1ccc(CC2CCNC3(CCN(c4ncnc5[nH]cnc45)CC3)C2)cc1 (racemic)	–	–
